Assay outcomes from PubChem BioAssay.
STEP block: inhibitors of human striatal-enriched phosphatase STEP; AID 588621; inhibition, % at 20 µM; P54829; 0.25% of 360,000 active; recombinant STEP, OMFP fluorogenic substrate, fluorescence;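 active = inhibition at 20 µM, scaled per plate between control wells, above about 37%, limit read from the data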;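 also: 0% = DMSO with enzyme and substrate and 100% = substrate only without enzyme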
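Assay system: isolated STEP enzyme / Timing: 20 min at room temperature, dark / Doses: 20 µM, 1% DMSO / Technique: fluorescence intensity, excitation 480 nm, emission 540 nm / Reagent: fluorogenic phosphatase substrate OMFP at 25 µM final / Measure: percent inhibition scaled to no-enzyme and uninhibited-enzyme controls, plate-pattern corrected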
Scp1 inh: Scp-1 (human) phosphatase inhibition; Q9GZU7; Recombinant Scp1, phosphopeptide, malachite green phosphate absorbance; inhibition, % at 20 µM; 0.88% of 340,000 active; AID 493091;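 active = inhibition above about 50% at 20 µM, limit read from the data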;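 also: plate controls were DMSO wells with enzyme for no effect and wells lacking enzyme for full effect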
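System: SCP-1 catalytic domain; Reagent: Phospho 17-mer peptide substrate; Doses: one concentration, 20 µM, with 1.0% DMSO; Incubation: 45 min room-temperature reaction, 5 min colour, 30 min stabiliser; Signal: Phosphate-binding colour reagent, absorbance read at 630 nm.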
SUMO1-SIM PPI: modulators of human SUMO1-mediated protein-protein interactions; SUMO1 binding to a labelled peptide, TR-FRET, 1 h; inhibition, % at 20 µM; 0.33% of 360,000 active; AID 602429; in the data active = inhibition above about 37%
Pemphigus Ab inh: human desmoglein-3 autoantibody binding inhibition. P32926. DSG3-coupled beads, scFv-anti-DSG3-GFP binding, flow cytometry; active compounds read low. binding (percent of control), % at 10 µM. 0.48% of 310,000 active. AID 588358;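 active = binding more than 3 SD below its plate's average and above zero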;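 also: hits lower antibody fragment binding to DSG3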
Target sequence (P32926 whole entry, looked up, the tested form may be a part): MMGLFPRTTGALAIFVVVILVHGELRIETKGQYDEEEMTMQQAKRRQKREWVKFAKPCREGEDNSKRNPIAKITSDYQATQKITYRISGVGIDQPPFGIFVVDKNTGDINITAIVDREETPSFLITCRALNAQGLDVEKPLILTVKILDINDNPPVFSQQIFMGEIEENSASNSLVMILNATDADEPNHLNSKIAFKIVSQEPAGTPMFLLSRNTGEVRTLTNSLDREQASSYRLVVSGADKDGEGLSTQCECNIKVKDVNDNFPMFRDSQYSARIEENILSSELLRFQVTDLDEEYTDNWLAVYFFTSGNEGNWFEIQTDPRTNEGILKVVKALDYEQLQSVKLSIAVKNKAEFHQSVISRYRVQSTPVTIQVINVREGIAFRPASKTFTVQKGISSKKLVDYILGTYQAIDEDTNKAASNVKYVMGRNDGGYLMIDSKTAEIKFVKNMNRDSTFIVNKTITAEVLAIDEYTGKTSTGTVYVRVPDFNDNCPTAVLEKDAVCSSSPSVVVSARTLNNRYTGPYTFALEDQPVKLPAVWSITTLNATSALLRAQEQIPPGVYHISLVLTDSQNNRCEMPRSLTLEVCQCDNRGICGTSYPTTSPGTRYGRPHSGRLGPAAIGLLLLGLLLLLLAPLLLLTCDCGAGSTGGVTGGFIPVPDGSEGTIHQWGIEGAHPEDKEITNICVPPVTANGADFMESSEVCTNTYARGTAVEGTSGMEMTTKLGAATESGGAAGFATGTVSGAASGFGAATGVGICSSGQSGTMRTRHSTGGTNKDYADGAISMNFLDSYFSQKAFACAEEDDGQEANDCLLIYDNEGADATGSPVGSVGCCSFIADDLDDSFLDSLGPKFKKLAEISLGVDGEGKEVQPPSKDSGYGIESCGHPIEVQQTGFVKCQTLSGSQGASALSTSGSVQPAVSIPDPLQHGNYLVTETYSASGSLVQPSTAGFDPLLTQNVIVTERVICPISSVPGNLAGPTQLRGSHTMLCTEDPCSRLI
LMPTP inh: LMPTP (human) inhibition; P24666; recombinant LMPTP-A, OMFP fluorogenic substrate, fluorescence intensity; inhibition, % at 20 µM; 0.22% of 360,000 active; AID 651560;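 active = compounds that cut the enzyme signal by at least half of the control window in the single-dose screen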;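 also: plate controls were DMSO wells with enzyme plus substrate for no effect and substrate without enzyme for full effect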
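Buffer or medium: Bis-Tris pH 6.0, DTT, detergent; Assay system: LMPTP-A enzyme; Quantity: 0.625 nM enzyme; Detection: endpoint fluorescence intensity; Times: 50 min dark incubation at room temperature; Controls: substrate-only low control, DMSO enzyme-plus-substrate high control; Doses: single 20 µM dose; Read-out: percent inhibition versus substrate-only and uninhibited controls; Reagent: 400 µM OMFP.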
Scp1 confirm: confirmation of human Scp-1 phosphatase inhibitors | shares compounds with Scp1 inh | 61% of 2,500 active | AID 540281 | recombinant SCP-1 catalytic domain, phosphate release, malachite green absorbance | inhibition, % at 20 µM;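 also: plate controls were DMSO with enzyme for no effect and buffer wells lacking enzyme for full effect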
MG interference: interferes with malachite green readout, flagging false Scp-1 hits; 2,500 tested, under 10 active; AID 540313; Colorimetric interference counterscreen, malachite green absorbance 630 nm; shares compounds with Scp1 inh; apparent inhibition (interference), % at 20 µM;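 also: compounds added after enzyme reaction finished so only phosphate colour detection is probed; plate controls were DMSO wells with completed Scp-1 reaction for no effect and substrate wells lacking enzyme for full effect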
Scp-1 Tm shift: validation of human Scp-1 inhibitors by thermal shift binding | Recombinant SCP1, Sypro Orange thermal shift Tm | thermal shift relative to vanadate control, % at 40 µM | shares compounds with Scp1 inh | 25% of 1,500 active;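 active = substances whose mean melting-temperature shift, as a percentage of the reference inhibitor's shift, reaches about 5.3%, limit read from the data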;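 also: 0% = Tm of DMSO wells and 100% = Tm with sodium orthovanadate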
Numbers without * were called inactive; ? = inconclusive; . = not tested or not shown; ! = not active in a repeat. Most compounds without a hit are left out; they make up all but 1.7% or so of the library.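 The calls were made as follows, unless noted: active = inhibition of at least 30% at 20 µM; inactive = the rest.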

SMILES	STEP block	Scp1 inh	SUMO1-SIM PPI	Pemphigus Ab inh	LMPTP inh	Scp1 confirm	MG interference	others
O=[N+]([O-])c1cnc(Nc2ccc(Cl)cn2)c([N+](=O)[O-])c1	4	-6	-25	91	0	.	.
O=C(CSc1nc2sc3c(c2c(=O)n1-c1ccccc1)CCCC3)N/N=C/c1ccc(C(=O)O)cc1	2	51*	-4	?	1	38*	-13	Scp-1 Tm shift=-13
COC(=O)c1ccc(CSc2nnc(NC(=O)C3CC(=O)N(c4ccc5c(c4)OCCO5)C3)s2)cc1 (stereo not given)	0	-8	5	109	3	.	.
CC(=O)Nc1ccc(N=Cc2nc(-c3ccc(C)cc3)oc2O)cc1	2	76*	-13	.	6	16	-15
C[C@@H]1CN([C@@H](C)CO)C(=O)c2cc(NS(C)(=O)=O)ccc2O[C@@H]1CN(C)S(=O)(=O)c1ccccc1	1	50*	-7	99	0	9	-22
O=S1(=O)N=C(N2CCc3ccccc3C2)c2ccccc21	0	76*	4	100	0	-16	-17
CC(=O)/C(C[N+]1(C)CCCCC1)=N\O	-2	105*	6	104	-1	84*	-21	Scp-1 Tm shift=-6
COc1ccc(S(=O)(=O)N2CCOCC2)cc1NC(=O)COC(=O)c1ccc([N+](=O)[O-])s1	2	-2	28	133	1	.	.
COc1ccc(C(=O)NCc2ccc3c(c2)cc(C)n3C)cc1	1	-9	-20	98	15	.	.
CCN(CC(=O)NC1CCS(=O)(=O)C1)c1ccc(S(=O)(=O)N(CC)CC)cc1[N+](=O)[O-] (stereo not given)	-2	-2	-14	.	1	.	.
O=C(COc1ccc(-n2cnnn2)cc1)Nc1cccc(Cl)c1Cl	11	69*	6	.	22	68*	-11	Scp-1 Tm shift=-17
CCN(CC)CCNC(C(=O)Nc1cc(C(F)(F)F)ccc1Cl)c1ccccc1 (stereo not given)	-2	91*	3	125	-3	91*	-11	Scp-1 Tm shift=-6
CCC[N+]1(CC#CC(O)(c2ccccc2)C2CCCCC2)CCCCC1 (stereo not given)	2	-9	-5	.	-1	.	.
CCN(CC(=O)NCc1ccc(Cl)cc1)C(=O)c1cc2ccccc2o1	2	-5	1	99	1	.	.
COc1ccc(/C=N/NC(=O)COc2cc(C)cc(C)c2)cc1COC(C)=O	-1	5	4	111	2	.	.
COc1ccc2nc(N3C(=O)CNC3=S)sc2c1	0	-7	7	91	0	.	.
CC(OC(=O)c1cccc(S(=O)(=O)N2CCCC2)c1)C(=O)c1ccccc1 (stereo not given)	1	-9	0	.	5	.	.
CCC(CC)NC(=O)C1CC(=O)N(CCc2ccc(F)cc2)C1 (stereo not given)	1	-5	4	105	-1	.	.
CCOc1cc(S(=O)(=O)Nc2cc(C)cc(C)c2)ccc1Cl	2	66*	1	93	3	-22	-16
N#CC1=C(SCc2ccccc2)NC(=O)CC1c1ccc(O)cc1 (stereo not given)	8	9	-10	102	0	.	.
O=c1c(Cl)c(N/N=C/c2ccc(Br)cc2)cnn1-c1ccccc1	2	59*	-2	101	52*	61*	-20	Scp-1 Tm shift=-12
C=CC[N+](C)(C)CCCNC(=O)/C=N/O	0	56*	-7	.	-9	-7	-9
CCOC(=O)C1=C(C)N=c2s/c(=C\c3ccc(OCC(=O)O)cc3)c(=O)n2C1c1ccc(Cl)cc1 (stereo not given)	34	31	1	102	17	.	.
C=C(C)C(=O)Nc1cccc(C2=NOC3(C2)C[C@@H](C(N)=O)N(C(=O)C2(C)CC2)C3)c1 (stereo not given in full)	13	75*	91*	71	0	60*	-16	Scp-1 Tm shift=-5
Cc1ccc(/C=N/NC(=O)c2c[nH]c3ccccc23)s1	2	13	-10	101	2	.	.
SMILES	STEP block	Scp1 inh	SUMO1-SIM PPI	Pemphigus Ab inh	LMPTP inh	Scp1 confirm	MG interference	others
C=CCNC(=O)c1ccc(C2SCC(=O)N2Cc2ccco2)cc1 (stereo not given)	1	69*	-1	125	3	53*	-20	Scp-1 Tm shift=-3
CN(/N=C/c1ccc(-c2ccc([N+](=O)[O-])cc2)o1)c1ccccc1	7	-7	-11	231	10	.	.
CCC1(CC)NC(=O)N(CC(=O)OCC(=O)Nc2ccccc2OC(F)F)C1=O	-2	1	4	98	-2	-11	-14
COc1cc(S(=O)(=O)Nc2ccc(C)cc2)ccc1NC(=O)c1ccncc1	-2	54*	5	98	-1	-18	-18
Cn1c(=O)c(=O)n(C)c2cc(S(=O)(=O)N3CCCC3C(=O)NCc3cccnc3)ccc21 (stereo not given)	2	-9	5	99	-1	-7	-6
Cc1ccc(Cl)cc1N1CCN(C(=O)CSc2ccsc2[N+](=O)[O-])CC1	2	55*	-6	115	2	68*	-5	Scp-1 Tm shift=8.1*
COc1ccc(-c2noc(CN3CCN(c4ccccc4)CC3)n2)cc1	-3	68*	1	112	1	-15	-12
COC(=O)c1ccccc1NC(=O)c1cc[n+](C)cc1	-3	51*	-34	109	-2	-12	-22
Cc1ccc2c(c1)C1OCCC1C1N2C(=O)C2C(C(=O)O)C3C=CC21O3 (stereo not given)	2	77*	2	96	0	34*	-17	Scp-1 Tm shift=4
O=C(C[n+]1ccc(C(=O)c2ccccc2)cc1)Nc1cccc([N+](=O)[O-])c1	.	.	-51	.	0	.	.
C[N+](C)(C)CCCN(Cc1ccc2c(c1)OCO2)C(=O)NC1CCCCC1	-4	91*	2	.	-5	79*	-19	Scp-1 Tm shift=-27
Cn1ccsc1=NC(=O)c1ccc(S(C)(=O)=O)c([N+](=O)[O-])c1	-5	-2	-32	100	1	.	.
N[C@@H](Cc1cc(I)c(Oc2cc(I)c(O)c(I)c2)c(I)c1)C(=O)O	.	32	.	.	.	.	.
O=C(Nc1ccc2c(c1)OCO2)C1CC(=O)N(c2ccc(F)cc2)C1 (stereo not given)	2	-5	2	119	0	.	.
Cn1c(=S)c2[nH]c(SCC3CCCO3)nc2n(C)c1=O (stereo not given)	1	7	17	.	0	.	.
COc1ccc(CCN2CC(C(=O)OC(C)C(=O)Nc3cccc(Cl)c3)CC2=O)cc1OC (stereo not given)	-5	-11	-2	95	-1	-16	-14
